Data published in paper PMC2812011 (Cancer cell, 2009).

Key:
[1] = test system: DU145 xenografts; experiment: DU145 xenograft tumor growth; assay type: in vivo, mice; conditions: DU145, 50 mg/kg p.o. once daily, 26 d; p < 0.001, n=7
[2] = test system: TEL-Tyk2; experiment: Stat5 phosphorylation in Ba/F3 TEL-Tyk2 cells; assay type: cell-based; conditions: at or below 1 µM
[3] = test system: DU145, MDAH2774, and MDA-MB-468 cells; experiment: 72 h viability assay in solid tumor cell lines; assay type: cell-based; conditions: Homo sapiens
[4] = molecular target: TEL-Jak2 (Homo sapiens, UniProt O60674+P41212); experiment: Stat5 phosphorylation in Ba/F3 TEL-Jak2 cells; assay type: cell-based
[5] = test system: Jak1; conditions: enzymatic assays, at Km ATP
[6] = test system: MEF-Stat3-YFP tumors; experiment: MEF-Stat3-YFP tumor growth in athymic mice; assay type: in vivo; conditions: 50 mg/kg p.o. once daily, relative to vehicle; p = 0.001, n=6
[7] = test system: pStat3 Tyr705; experiment: Constitutive pStat3 in DU145, MDA-MB-468 and MDAH2774 cells; assay type: cell-based, human; conditions: 2 h, DU145, MDA-MB-468, MDAH2774
[8] = test system: Aurora A; experiment: Aurora A in kinase panel; assay type: biochemical
Method in brief: (§1)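 Kinase selectivity panel of 82 kinases chosen to span the kinome by binding-site similarity and gatekeeper residue. Each kinase was assayed with ATP at or near its Km. The test compound was tested at three concentrations: 0.01, 0.10 and 1.0 µM. Percent inhibition was scored, and kinases inhibited by more than 50% were counted.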

[9] = test system: MDAH2774 xenografts; experiment: MDAH2774 xenograft tumor growth; assay type: in vivo, mice; conditions: 26 d, p < 0.001, n=10
[10] = test system: LN-17 cells; experiment: LN-17 prostate cancer cells: pStat3, MTS viability, Annexin V; assay type: cell-based, human
[11] = test system: pStat3 Tyr705; experiment: Pharmacodynamics in xenograft tumor lysates and sections; assay type: in vivo, mice
[12] = molecular target: panel of 82 kinases; experiment: Kinase selectivity panel of 82 kinases; assay type: biochemical; conditions: 0.10 µM, at or near Km for ATP; count includes Jak2
Method in brief: as §1

[13] = test system: MDA-MB-468 xenografts; experiment: MDA-MB-468 xenograft tumor growth; assay type: in vivo, mice; conditions: MDA-MB-468, 50 mg/kg p.o. once daily, 30 d; p < 0.001, n=7
[14] = test system: 786-0 renal cell carcinoma vector control xenografts; experiment: 786-0 vector control xenograft tumor growth; assay type: in vivo, mice; conditions: 50 mg/kg, 41 d, p = 0.038, n = 10
[15] = test system: pStat3 Tyr705; experiment: pStat3 in MEF-Stat3-YFP tumor lysates; assay type: in vivo, mice; conditions: 2 h post treatment, 50 mg/kg
[16] = test system: TEL-Jak3; experiment: Stat5 phosphorylation in Ba/F3 TEL-Jak3 cells; assay type: cell-based; conditions: at or below 1 µM
[17] = test system: 786-0 xenografts expressing Stat3C; experiment: 786-0 Stat3C xenograft tumor growth; assay type: in vivo, mice; conditions: 786-0 expressing Stat3C, 50 mg/kg, 41 d
[18] = molecular target: Jak2 kinase (Homo sapiens, UniProt O60674); experiment: Jak2 kinetic studies; assay type: biochemical
[19] = test system: TEL-Jak1; experiment: Stat5 phosphorylation in Ba/F3 TEL-Jak1 cells; assay type: cell-based; conditions: at or below 1 µM

Chain of Jak2 kinase (O60674 808-1132): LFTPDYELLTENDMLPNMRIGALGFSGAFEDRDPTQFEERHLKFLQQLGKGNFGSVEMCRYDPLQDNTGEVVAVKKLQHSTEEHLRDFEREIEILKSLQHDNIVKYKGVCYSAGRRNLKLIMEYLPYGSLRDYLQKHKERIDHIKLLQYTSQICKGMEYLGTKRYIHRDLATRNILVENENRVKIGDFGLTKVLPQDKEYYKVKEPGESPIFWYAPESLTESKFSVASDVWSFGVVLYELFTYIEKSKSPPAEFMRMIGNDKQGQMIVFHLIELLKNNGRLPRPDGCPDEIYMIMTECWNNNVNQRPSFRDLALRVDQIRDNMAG
Chain of TEL-Jak2 (O60674 849-1132 limits assumed, one chain of several): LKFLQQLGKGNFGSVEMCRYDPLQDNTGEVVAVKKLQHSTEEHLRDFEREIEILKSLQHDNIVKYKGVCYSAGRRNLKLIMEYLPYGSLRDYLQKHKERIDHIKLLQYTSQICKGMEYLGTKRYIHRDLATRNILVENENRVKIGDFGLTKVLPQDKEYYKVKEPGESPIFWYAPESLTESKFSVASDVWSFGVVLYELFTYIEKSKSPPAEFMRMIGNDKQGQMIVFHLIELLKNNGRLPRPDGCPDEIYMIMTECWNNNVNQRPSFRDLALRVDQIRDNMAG

Cc1cc(Nc2nc(N[C@@H](C)c3ncc(F)cn3)ncc2Cl)n[nH]1 [AZD1480]
growth inhibition [1]: 81% | inhibition of STAT5 phosphorylation [2]: little or no inhibition | GI50 [3]: 2400 to 5400 nM | IC50 [4]: 46 nM | Jak2 selectivity over Jak1 [5]: marginal selectivity over Jak1 | tumor growth inhibition [6]: 58% | inhibition of constitutive pStat3 Tyr705 ([7]; 0.1 µM): Significant inhibition | inhibition of constitutive pStat3 Tyr705 ([7]; 0.25 –0.5 µM): near ablation of signal | Aurora A enzyme activity [8]: inhibited | growth inhibition ([9]; MDAH2774, 10 mg/kg twice daily p.o.): 71% | growth inhibition ([9]; MDAH2774, 30 mg/kg twice daily p.o., tumor regression): 139% | lethal toxicity or weight loss (doses tested, 26 days of dosing): No lethal toxicity or weight loss | red blood cell counts (mouse, in vivo, 10 mg/kg): no changes | red blood cell counts decrease (mouse, in vivo, 30 mg/kg): approximately 13% | pStat3 Tyr705 ([10]; 24 h): Dose-dependent inhibition | apoptotic markers Annexin V and PARP cleavage ([10]; 72 h): dose-dependent increase | viability ([10]; MTS, 72 h, charcoal-stripped FBS): loss of viability | pHisH3 staining (mitotic marker) ([11]; MDAH2774 xenografts, 30 mg/kg, up to 16h post-dose): No modulation | recovery of pStat3 Tyr705 expression ([11]; by 16 h after single 30 mg/kg dose, MDAH2774 xenografts): fully recovered | duration of significant inhibition of pStat3 ([11]; single dose of 30 mg/kg, MDAH2774 xenografts): > 10 h | expression of p44/42 pMAPK and pAKT Ser473 in tumors ([11]; treated tumors compared to control animals): No significant change | inhibition of pStat3 Tyr705 in tumor lysates ([11]; xenografts harvested 2 h post treatment): Complete inhibition | kinases inhibited by greater than 50% [12]: 11/82 | growth inhibition [13]: 111% | growth inhibition [14]: 48% | pStat3 Tyr705 in tumors [15]: abolished | inhibition of STAT5 phosphorylation [16]: little or no inhibition | growth inhibition [17]: no growth inhibition | Ki [18]: 0.26 nM | inhibition of STAT5 phosphorylation [19]: little or no inhibition
